Key:
[1] = Cytotoxicity against african green monkey Vero cells after 72 hrs by MTT assay; format: cell-based; conditions: chlorocebus sabaeus
Method in brief: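 Vero cells (1 × 10⁴) exposed to serial dilutions of test agents for 72 h; viability read by MTT. Three replicates; CC50 from non-linear regression of dose-response curves.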

[2] = Selectivity index, ratio of CC50 for african green monkey Vero cells to IC50 for Plasmodium falciparum 3D7; format: functional
Method in brief: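 SI = CC50 (Vero, MTT, 72 h) / IC50 against P. falciparum 3D7. […] Read-out SYBR Green I fluorescence (ex 485, em 530 nm), logistic regression, triplicate.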

[3] = Inhibition of H2O2-induced hemin degradation at 20 uM incubated for 10 mins prior to H2O2-induction measured after 30 mins by spectrophotometric analysis relative to control
[4] = test system: Plasmodium yoelii; experiment: Antimalarial activity against Plasmodium yoelii infected in Swiss mouse assessed as inhibition of beta-hematin formation in plasma after 16 hrs by spectrophotometric analysis; format: functional, organism-based
Method in brief: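 P. yoelii-infected male Swiss mice (15-20 g; 1×10^5 infected RBCs); blood at 50% parasitemia taken in 2.0% citrate, plasma used. Mix: 100 mM sodium acetate pH 5.1, 50 µL plasma, 100 µM hemin, 1–50 µg compound per 1.0 mL; 37 °C 16 h shaking, triplicate. Pellet washed (Tris-SDS, water), dissolved in NaOH, A400; IC50 by non-linear regression.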

[5] = test system: Plasmodium falciparum; experiment: Antiplasmodial activity against chloroquine-resistant Plasmodium falciparum K1 after 72 hrs by SYBR green assay; format: functional, organism-based; conditions: K1, 72 h
Method in brief: (§1)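 Compounds dissolved in DMSO (5 mg/mL or 10 mM stock), two-fold serial dilutions. Asynchronous culture (>80% rings) at 1.0% cell suspension, 0.8% parasitemia, 72 h at 37 °C under 5% CO₂/air. Lysis buffer with 2× SYBR Green I added, 1 h at 37 °C. Fluorescence read at 485/530 nm. IC50 by logistic regression of dose-response curves, three replicates, chloroquine reference.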

[6] = test system: Plasmodium falciparum; experiment: Antiplasmodial activity against chloroquine-sensitive Plasmodium falciparum 3D7 after 72 hrs by SYBR green assay; format: functional, organism-based; conditions: 3D7, 72 h; method in brief: as §1

Row | SMILES | CC50 at 72 h [1] [µM] | Ratio CC50/IC50 [2] | inhibition [3] [%] | IC50 [4] [µM] | IC50 [5] [µM] | IC50 [6] [µM]
1 | O=c1cc2c3c(cc4c(c3o1)C[C@H](O)[C@@H](c1ccc(O)c(O)c1)O4)Oc1cc(O)c(O)cc1-2 [MURURIN A] | 58.5 | 48.7 | 37.5 | 8.3 | 1.3 | 1.2
2 | COc1cc(-c2cc(=O)c3c(O)cc(O[C@@H]4O[C@H](CO)[C@@H](O)[C@H](O)[C@H]4O)cc3o2)ccc1O | 200 | 45.4 | – | > 50 | > 5 | 4.4
3 | O=C(OC[C@H]1O[C@@H](Oc2ccc(O)cc2COC(=O)[C@@]2(O)[C@H](O)C=CC(=O)[C@@H]2O)[C@H](O)[C@@H](O)[C@@H]1O)c1ccccc1 | 118 | 32.9 | – | > 50 | > 5 | 3.6
4 | O=C(OC[C@H]1O[C@@H](Oc2ccc(O)cc2CO)[C@H](O)[C@@H](O)[C@@H]1O)c1ccccc1 [POLIOTHYRSOSIDE] | 136 | 16.8 | – | > 50 | > 25 | 8.1
5 | CCN(CC)CCCC(C)Nc1ccnc2cc(Cl)ccc12 (stereo not given) [CHLOROQUINE] | 126 | – | 53.5 | 7.7 | – | –
6 | O=C(O[C@H]1[C@H](Oc2ccc(O)cc2COC(=O)[C@@]2(O)[C@H](O)C=CC(=O)[C@@H]2O)O[C@H](CO)[C@@H](O)[C@@H]1O)c1ccccc1 | 77.3 | 17.6 | – | > 50 | > 5 | 4.4
7 | O=C1C[C@@H](c2ccc(O)c(O)c2)c2c(O)cc3c(c2O1)C[C@H](O)[C@@H](c1ccc(O)c(O)c1)O3 | 200 | 181.8 | 23 | 10.1 | > 5 | 1.1
